The source of these data is paper PMC11229370 (Nucleic Acids Research, 2024).

Experiment [1] deals with T1, BtProRS2 (Bacillus thuringiensis, UniProt Q6HNZ7).
T1 sequence (Q6HNZ7 1-476): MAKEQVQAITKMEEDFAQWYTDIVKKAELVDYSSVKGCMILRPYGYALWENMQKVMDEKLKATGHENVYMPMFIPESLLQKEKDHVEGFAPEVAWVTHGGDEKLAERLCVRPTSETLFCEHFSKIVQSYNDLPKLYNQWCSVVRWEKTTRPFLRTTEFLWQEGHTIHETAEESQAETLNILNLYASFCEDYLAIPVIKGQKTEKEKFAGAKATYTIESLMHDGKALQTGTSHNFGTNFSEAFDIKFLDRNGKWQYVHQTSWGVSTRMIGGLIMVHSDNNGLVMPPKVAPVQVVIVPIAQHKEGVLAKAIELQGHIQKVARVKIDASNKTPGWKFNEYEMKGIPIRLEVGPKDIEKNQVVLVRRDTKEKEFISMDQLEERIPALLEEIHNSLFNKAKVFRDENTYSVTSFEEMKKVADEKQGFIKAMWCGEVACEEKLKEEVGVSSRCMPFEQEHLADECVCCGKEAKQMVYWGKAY
Description: Aminoacylation after pretreatment of the enzyme with H2O2, DTT, urea or GnHCl. Type of experiment: biochemical. In a few lines: (§1)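 Purified His6-tagged enzymes were expressed in E. coli BL21-CodonPlus(DE3) and purified by Ni-NTA. Enzymes at 1000 nM were pretreated 10 min at 20°C with H2O2 (0–32 mM), DTT (0–80 mM), urea (0–3200 mM) or GnHCl (0–3200 mM). They were then diluted to 100 nM final in buffer with 4 mM ATP, 10 μM transcribed tRNA^Pro and 21.13 μM [3H]-proline, run 10 min at 30°C, with TCA filter counting; three independent experiments.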

Experiment [2] concerns the target T2, BtProRS1 (Bacillus thuringiensis, UniProt Q6HEZ6).
T2 sequence (Q6HEZ6 1-566): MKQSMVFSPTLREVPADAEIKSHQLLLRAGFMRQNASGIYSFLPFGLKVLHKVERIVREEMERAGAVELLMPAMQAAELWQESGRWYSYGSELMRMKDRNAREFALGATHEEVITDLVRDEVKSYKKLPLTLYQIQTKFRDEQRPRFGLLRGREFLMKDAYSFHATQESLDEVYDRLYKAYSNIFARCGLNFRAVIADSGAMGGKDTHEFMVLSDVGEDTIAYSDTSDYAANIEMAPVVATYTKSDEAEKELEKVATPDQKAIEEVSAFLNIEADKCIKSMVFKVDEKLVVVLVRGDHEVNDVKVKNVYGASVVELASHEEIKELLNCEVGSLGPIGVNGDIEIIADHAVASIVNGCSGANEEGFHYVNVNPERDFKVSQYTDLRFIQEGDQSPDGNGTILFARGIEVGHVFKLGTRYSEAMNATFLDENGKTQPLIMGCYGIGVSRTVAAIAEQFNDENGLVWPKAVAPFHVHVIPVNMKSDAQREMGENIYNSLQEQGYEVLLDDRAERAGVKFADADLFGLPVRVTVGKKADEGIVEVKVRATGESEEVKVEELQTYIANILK
Described as above. Type of experiment: biochemical. In a few lines:
as §1

The test system of the next experiment is P. falciparum ProRS. To be noted: cited from earlier work.
The test system of experiment [3] is P-type ProRS (such as Pseudomonas aeruginosa ProRS). To be noted: cited from earlier work.
Experiment [4] concerns the target T2, BtProRS1. Kind of experiment: HF inhibition assay. Type of experiment: biochemical. In a few lines:
(§2)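 Purified His6-tagged enzyme (100 nM final) was mixed with test compound (0.1 nM–10 μM) in 50 μl aminoacylation buffer. Incubation was 10 min at 30°C, with TCA-filter scintillation counting. Relative activity is rate with inhibitor over rate without, and curves were fitted per enzyme.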

Experiment [5] relates to total cellular extracts of B. thuringiensis. Description: HF inhibition assay with total cellular extracts. To be noted: 3 μg of total cellular extracts in 50-μl aminoacylation buffer, 30°C, 10 min. Type of experiment: biochemical, Bacillus thuringiensis. In a few lines:
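B. thuringiensis ATCC 13367 was grown 24 h at 30°C in LB with shaking, PBS-washed, glass-bead lysed on ice in HEPES pH 7.2 buffer with protease inhibitors, and cleared. Extract (3 μg) was incubated with test compound (0.1 nM–10 μM) 10 min at 30°C; [3H]-proline charging of tRNA^Pro was filter-counted. Relative activity curves were fitted using the individual-enzyme curves to give the ProRS1 activity proportion.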

For another experiment, the system named is T. gondii ProRS. To be noted: cited from earlier work.
The target of experiment [6] is T1, BtProRS2. Kind of experiment: HF inhibition assay. The experiment is classed as biochemical. An outline of the steps: as §2

Regarding `O[C@@H](CS)[C@@H](O)CS` (racemic) [DTT, Dithiothreitol], the IC50 is > 80 mM at BtProRS2 [1] and 27 mM on BtProRS1 [2].
In the case of `O=C(CC1NCCCC1O)Cn1cnc2cc(Br)c(Cl)cc2c1=O` (stereo not drawn) [HF, halofuginone], the concentration for half-maximal inhibition (IC50) in the experiment on P. falciparum ProRS is 9 nM; on BtProRS1 [4], 680 nM; in experiment [5] it was ~400 nM; in the experiment on T. gondii ProRS, 5.41 nM; on BtProRS2 [6], 170 nM. Further, the “less effective against a P-type ProRS than against E-type ProRS” value in experiment [3] was ~100 fold. In addition, the “IC50 for BtProRS2 lower than that for BtProRS1” value at BtProRS2 [6] (ratio of IC50 BtProRS1 to BtProRS2) is 4 fold.
